In ChEMBL document CHEMBL4765456, “Discovery of novel liver X receptor inverse agonists as lipogenesis inhibitors” (Eur J Med Chem, 2020):
Activity calls are given as the source filed them. The calls are words filed in the database; no cut-off is given here.

Tests used:
Type in all cases: cell-based
[1] = molecular target: T1, Oxysterols receptor LXR-beta (Homo sapiens) (UniProt P55055); test: (§1) Inverse agonist activity at human LXRbeta transfected in human HEK293T cells co-transfected with pSG5 and pGL3/(DR-4)-c-fos-FF-luc/pCMV/Renilla-luc assessed as receptor transactivation incubated for 20 hrs by dual luciferase reporter gene assay
T1 sequence (whole entry): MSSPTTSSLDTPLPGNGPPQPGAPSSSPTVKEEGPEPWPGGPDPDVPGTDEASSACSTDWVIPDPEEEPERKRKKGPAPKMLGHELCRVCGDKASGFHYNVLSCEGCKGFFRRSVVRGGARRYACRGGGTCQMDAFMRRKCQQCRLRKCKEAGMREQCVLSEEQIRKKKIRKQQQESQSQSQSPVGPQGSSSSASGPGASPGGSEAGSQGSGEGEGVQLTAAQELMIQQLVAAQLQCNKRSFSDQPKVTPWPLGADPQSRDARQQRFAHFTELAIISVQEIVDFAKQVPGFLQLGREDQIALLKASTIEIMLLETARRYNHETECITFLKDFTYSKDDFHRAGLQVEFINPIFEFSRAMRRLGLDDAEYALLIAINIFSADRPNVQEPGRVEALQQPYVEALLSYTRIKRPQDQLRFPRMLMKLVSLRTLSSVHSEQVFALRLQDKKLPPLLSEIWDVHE

[2] = molecular target: T2, Oxysterols receptor LXR-alpha (Homo sapiens, UniProt Q13133); test: Inverse agonist activity at human LXRalpha transfected in human HEK293T cells co-transfected with pSG5 and pGL3/(DR-4)-c-fos-FF-luc/pCMV/Renilla-luc assessed as receptor transactivation incubated for 20 hrs by dual luciferase reporter gene assay
T2 sequence (Q13133 whole entry): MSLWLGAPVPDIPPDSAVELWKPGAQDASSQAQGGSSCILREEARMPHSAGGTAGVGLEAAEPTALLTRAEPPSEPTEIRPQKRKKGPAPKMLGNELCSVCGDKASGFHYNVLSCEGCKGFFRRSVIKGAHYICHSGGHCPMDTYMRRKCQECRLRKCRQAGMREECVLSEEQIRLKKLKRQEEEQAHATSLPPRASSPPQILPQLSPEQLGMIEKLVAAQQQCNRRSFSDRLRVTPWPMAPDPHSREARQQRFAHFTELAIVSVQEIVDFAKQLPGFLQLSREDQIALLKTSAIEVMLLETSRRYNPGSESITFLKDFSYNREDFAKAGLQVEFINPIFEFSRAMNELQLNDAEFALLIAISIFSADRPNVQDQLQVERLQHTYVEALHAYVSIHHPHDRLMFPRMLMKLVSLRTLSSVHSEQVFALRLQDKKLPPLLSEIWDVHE

[3] = molecular target: T3, Oxysterols receptor LXR-alpha (Homo sapiens) (UniProt Q13133); test: Agonist activity at human LXRalpha transfected in human HEK293T cells co-transfected with pSG5 and pGL3/(DR-4)-c-fos-FF-luc/pCMV/Renilla-luc assessed as receptor transactivation at 10 uM incubated for 20 hrs by dual luciferase reporter gene assay; conditions: filed as agonist
T3 sequence (whole entry): T2 sequence (Q13133 whole entry)
Procedure, shortened: (§2)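 HEK293T cells seeded at 2 × 10^4 per well for 24 h, then transfected with pGL3/(DR-4)-c-fos-FF-luc, pCMV/Renilla-luc, pSG5/hRXRa and pSG5/hLXRa or pSG5/hLXRb. Compound added 5 h post-transfection and left 20 h. Firefly and Renilla luciferase read by dual-luciferase assay. Means ± SD from three independent experiments.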

[4] = molecular target: T1, Oxysterols receptor LXR-beta (Homo sapiens); test: Agonist activity at human LXRbeta transfected in human HEK293T cells co-transfected with pSG5 and pGL3/(DR-4)-c-fos-FF-luc/pCMV/Renilla-luc assessed as receptor transactivation at 10 uM incubated for 20 hrs by dual luciferase reporter gene assay; conditions: filed as agonist; procedure, shortened: as §2
[5] = molecular target: T4, Oxysterols receptor LXR-beta (Homo sapiens, UniProt P55055); test: as §1
T4 sequence (P55055 whole entry): T1 sequence (whole entry)

[6] = test system: HEK-293T; test: Cytotoxicity against human HEK293T cells assessed as reduction in cell viability upto 10 uM incubated for 48 hrs by MTT assay
Procedure, shortened: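 Cells kept in DMEM with 10% FBS and 1% penicillin/streptomycin at 37 °C, 5% CO2. HEK293T seeded at 5 × 10^3 per well for 24 h, then exposed to compound for 48 h. Viability read by MTT. Means ± SD of three independent experiments.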

[7] = test system: 3T3-L1; test: Cytotoxicity against mouse 3T3-L1 cells assessed as reduction in cell viability at 10 uM incubated for 48 hrs by MTT assay; conditions: 3t3-l1, 48 h
Procedure, shortened: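 Mouse 3T3-L1 cells in DMEM with 10% FBS, 1% penicillin/streptomycin, at 37 °C, 5% CO2. Plated at 2 × 10^3 per well for 24 h, then compound for 48 h. MTT read-out of viability. Means ± SD, three independent experiments.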

[8] = test system: HepG2; test: Cytotoxicity against human HepG2 cells assessed as reduction in cell viability at 10 uM incubated for 48 hrs by MTT assay; conditions: hepg2, 48 h
Procedure, shortened: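 HepG2 grown in DMEM with 10% FBS at 37 °C, 5% CO2. Seeded at 1 × 10^5 per well for 24 h, treated 48 h, viability by MTT assay. Means ± SD from three independent experiments.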

Row | SMILES | Activity [1] | Activity [3] | Activity [4] | further results
1 | COC(=O)c1ccc(N2C(=O)[C@@]3(CCN(C(=O)OC(C)(C)C)[C@H]3C(C)C)c3ccccc32)cc1 | inactive | – | – | –
2 | CC(C)[C@@H]1N(C(=O)OC(C)(C)C)CC[C@@]12C(=O)N(c1cccc(-c3ccc(C(=O)O)c(S(C)(=O)=O)c3)c1)c1ccccc12 | – | – | – | IC50 [2]: Not Active
3 | CC(C)[C@@H]1N(C(=O)OC(C)(C)C)CC[C@@]12C(=O)N(c1cccc(-c3ccc(CO)c(Cl)c3)c1)c1ccccc12 | – | – | – | IC50 [2]: Not Active
4 | CC(C)[C@@H]1N(C(=O)OC(C)(C)C)CC[C@@]12C(=O)N(CCCC#N)c1ccccc12 | inactive | – | – | –
5 | CC(C)[C@@H]1N(C(=O)C(C)(C)C)CC[C@@]12C(=O)N(c1cccc(-c3ccc(C(=O)N(C)C)c(Cl)c3)c1)c1ccccc12 | inactive | Active | Active | –
6 | CC(C)[C@@H]1N(C(=O)OC(C)(C)C)CC[C@@]12C(=O)N(c1ccc(CO)c(S(C)(=O)=O)c1)c1ccccc12 | inactive | Active | Active | –
7 | COC(=O)c1ccc(N2C(=O)[C@@]3(CCN(C(=O)OC(C)(C)C)[C@H]3C(C)C)c3ccccc32)cc1S(C)(=O)=O | inactive | Active | Active | –
8 | CC(C)[C@@H]1N(C(=O)OC(C)(C)C)CC[C@@]12C(=O)N(c1cccc(-c3ccc4ccn(C)c4c3)c1)c1ccccc12 | – | – | – | IC50 [2]: Not Active; IC50 [5]: > 20 µM
9 | CC(C)[C@@H]1N(C(=O)OC(C)(C)C)CC[C@@]12C(=O)N(CCCCl)c1ccccc12 | inactive | – | – | –
10 | CC(C)[C@@H]1N(C(=O)OC(C)(C)C)CC[C@@]12C(=O)N(c1cccc(-c3ccc(CO)cc3)c1)c1ccccc12 | – | – | – | IC50 [2]: Not Active
11 | CC(C)[C@@H]1N(C(=O)OC(C)(C)C)CC[C@@]12C(=O)N(c1cccc(-c3ccc(C(=O)N(C)C)c(Cl)c3)c1)c1ccccc12 | inactive | Active | Active | –
12 | CC(C)[C@@H]1N(C(=O)CC(C)(C)C)CC[C@@]12C(=O)N(c1cccc(-c3ccc(C(=O)N(C)C)c(Cl)c3)c1)c1ccccc12 | inactive | Active | Active | –
13 | CC(C)[C@H]1N(C(=O)OC(C)(C)C)CC[C@]12C(=O)N(c1cccc(-c3ccc(CO)c(S(C)(=O)=O)c3)c1)c1ccccc12 | – | – | – | Activity [6]: Non-Toxic; Activity [7]: Non-Toxic; Activity [8]: Non-Toxic
14 | CC(C)[C@@H]1N(C(=O)OC(C)(C)C)CC[C@@]12C(=O)N(c1ccc(CO)cc1)c1ccccc12 | inactive | – | – | –
15 | CC(C)[C@@H]1N(C(=O)OC(C)(C)C)CC[C@@]12C(=O)N(CCCC(=O)O)c1ccccc12 | inactive | – | – | –
